Measured values: ChEMBL document CHEMBL1122125, “Synthesis and in vivo antitumor activity of potential 5-fluorouracil prodrugs” (1982)

Tests used:
Assay type in all cases: functional
Mus musculus [1] = experiment: Antitumor activity was determined for average 7-day weight change against P-388 leukemia in mice at a dose of 300 mg/kg
Outline: (§1)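 Male B6D2F1J mice given 10⁶ P-388 cells ip on day 0, then treated ip once daily on days 1-4 (qd × 4), 5 mice per dose group. Compounds dosed in sterile saline, except one lipophilic thioether given in 10% Tween 80. Mice weighed on days 1 and 7; mean weight per mouse on day 1 and 7-day weight change reported in g and as percent.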

Mus musculus [2] = experiment: Antitumor activity was determined for average 7-day weight change against P-388 leukemia in mice at a dose of 50 mg/kg; outline: as §1
Mus musculus [3] = experiment: Antitumor activity was determined for average weight on day 1 against P-388 leukemia in mice at a dose of 200 mg/kg
Outline: (§2)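 Male B6D2F1J mice, groups of 5, inoculated ip with 10⁶ P-388 cells on day 0. Drug given ip on days 1-4 (qd × 4) in sterile saline, or in 10% Tween 80 for the poorly water-soluble thioether. Average weight per mouse recorded on day 1, with reweighing on day 7 for percent weight change. Untreated control groups had 10-17 animals per experiment.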

Mus musculus [4] = experiment: Antitumor activity was determined for average weight on day 1 against P-388 leukemia in mice at a dose of 25 mg/kg; outline: as §2
Mus musculus [5] = experiment: Antitumor activity was determined for average weight on day 1 against P-388 leukemia in mice at a dose of 300 mg/kg; outline: as §2
Mus musculus [6] = experiment: Antitumor activity was determined for average weight on day 1 against P-388 leukemia in mice at a dose of 50 mg/kg; outline: as §2
Mus musculus [7] = experiment: Antitumor activity was determined for average weight on day 1 against P-388 leukemia in mice at a dose of 100 mg/kg; outline: as §1
Mus musculus [8] = experiment: Percent increase in life span against P-388 leukemia in mice was determined at a dose of 50 mg/kg; details: P388
Outline: (§3)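 Male B6D2F1J mice, 5 per dose group, received 10⁶ P-388 cells ip on day 0. Dosing was ip qd × 4 on days 1-4 in sterile saline, or 10% Tween 80 for the butyl thioether. Median survival times of treated (T) and untreated control (C, 10-17 mice) groups were compared: %ILS = [(T/C) − 1]100. Weights taken on days 1 and 7.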

Mus musculus [9] = experiment: Antitumor activity was determined for average 7-day weight change against P-388 leukemia in mice at a dose of 200 mg/kg; outline: as §1
Mus musculus [10] = experiment: Antitumor activity was determined for average 7-day weight change against P-388 leukemia in mice at a dose of 25 mg/kg; outline: as §1
Mus musculus [11] = experiment: Antitumor activity was determined for average 7-day weight change against P-388 leukemia in mice at a dose of 100 mg/kg; outline: as §1
Mus musculus [12] = experiment: Percent increase in life span against P-388 leukemia in mice was determined at a dose of 100 mg/kg; details: P388; outline: as §3
Mus musculus [13] = experiment: Percent increase in life span against P-388 leukemia in mice was determined at a dose of 200 mg/kg; details: P388; outline: as §3
Mus musculus [14] = experiment: Percent increase in life span against P-388 leukemia in mice was determined at a dose of 25 mg/kg; details: P388; outline: as §3
Mus musculus [15] = experiment: Percent increase in life span against P-388 leukemia in mice was determined at a dose of 300 mg/kg; details: P388; outline: as §3
Mus musculus [16] = experiment: Antitumor activity was determined for survival range of mice against P-388 leukemia in mice at a dose of 50 mg/kg
Outline: (§4)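 Male B6D2F1J mice implanted ip with 10⁶ P-388 cells on day 0; test agents given ip on days 1–4 (qd × 4) in sterile saline, or in 10% Tween 80 for the lipophilic thioether. Groups of 5 treated mice, with 10–17 untreated controls per experiment. Mice weighed on days 1 and 7 to give the 7-day weight change in g and %. Survival recorded in days as median and range.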

Mus musculus [17] = experiment: Antitumor activity was determined for median survival of mice against P-388 leukemia in mice at a dose of 100 mg/kg; outline: as §4
Mus musculus [18] = experiment: Antitumor activity was determined for median survival of mice against P-388 leukemia in mice at a dose of 200 mg/kg; outline: as §4
Mus musculus [19] = experiment: Antitumor activity was determined for median survival of mice against P-388 leukemia in mice at a dose of 25 mg/kg; outline: as §4
Mus musculus [20] = experiment: Antitumor activity was determined for survival range of mice against P-388 leukemia in mice at a dose of 100 mg/kg; outline: as §4
Mus musculus [21] = experiment: Antitumor activity was determined for survival range of mice against P-388 leukemia in mice at a dose of 25 mg/kg; outline: as §4
Mus musculus [22] = experiment: Antitumor activity was determined for survival range of mice against P-388 leukemia in mice at a dose of 300 mg/kg; outline: as §4
Mus musculus [23] = experiment: Antitumor activity was determined for median survival of mice against P-388 leukemia in mice at a dose of 50 mg/kg; outline: as §4
Mus musculus [24] = experiment: Antitumor activity was determined for 7-day average percent weight change against P-388 leukemia in mice at a dose of 100 mg/kg; outline: as §1
Mus musculus [25] = experiment: Antitumor activity was determined for 7-day average percent weight change against P-388 leukemia in mice at a dose of 200 mg/kg; outline: as §1
Mus musculus [26] = experiment: Antitumor activity was determined for 7-day average percent weight change against P-388 leukemia in mice at a dose of 25 mg/kg; outline: as §1
Mus musculus [27] = experiment: Antitumor activity was determined for 7-day average percent weight change against P-388 leukemia in mice at a dose of 300 mg/kg; outline: as §1
Mus musculus [28] = experiment: Antitumor activity was determined for 7-day average percent weight change against P-388 leukemia in mice at a dose of 50 mg/kg; outline: as §1
L1210 = experiment: Evaluated for cytotoxicity against L1210 mouse leukemia cells; details: read-out: ID50 (the source's name)
Outline: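 L1210 murine leukemia cells in Eagle's minimal essential medium with 15% fetal calf serum, streptomycin (100 μg/mL), penicillin (100 units/mL) and 0.05 mM 2-mercaptoethanol. Cells counted by Coulter counter after 48 h exposure. ID50 is the 50% growth-inhibitory dose. Triplicate assays, standard deviation ±10%.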

Mus musculus [29] = experiment: Antitumor activity was determined for median survival of mice against P-388 leukemia in mice at a dose of 300 mg/kg; outline: as §4
Mus musculus [30] = experiment: Antitumor activity was determined for survival range of mice against P-388 leukemia in mice at a dose of 200 mg/kg; outline: as §4

O=C(O)[C@H]1OC(n2cc(F)c(=O)[nH]c2=O)[C@H](O)[C@@H]1O (stereo partly specified)
Average weight (Mus musculus [1]): 0 g mouse-1
Average weight (Mus musculus [2]): 1.6 g mouse-1
Average weight (Mus musculus [3]): 23.8 g mouse-1
Average weight (Mus musculus [4]): 24.6 g mouse-1
Average weight (Mus musculus [5]): 25 g mouse-1
Average weight (Mus musculus [6]): 24.2 g mouse-1
Average weight (Mus musculus [7]): 23.6 g mouse-1
ILS at 50 mg/kg (Mus musculus [8]): 36%
Average weight (Mus musculus [9]): -0.8 g mouse-1
Average weight (Mus musculus [10]): 2.6 g mouse-1
Average weight (Mus musculus [11]): 2 g mouse-1
ILS at 100 mg/kg (Mus musculus [12]): 45%
ILS at 200 mg/kg (Mus musculus [13]): 45%
ILS at 25 mg/kg (Mus musculus [14]): 27%
ILS at 300 mg/kg (Mus musculus [15]): 63%
Survival range (Mus musculus [16]): 13
Survival median (Mus musculus [17]): 16
Survival median (Mus musculus [18]): 16
Survival median (Mus musculus [19]): 14
Survival range (Mus musculus [20]): 15
Survival range (Mus musculus [21]): 14
Survival range (Mus musculus [22]): 16
Survival median (Mus musculus [23]): 15
Weight change (Mus musculus [24]): 8%
Weight change (Mus musculus [25]): -3%
Weight change (Mus musculus [26]): 10%
Weight change (Mus musculus [27]): 0%
Weight change (Mus musculus [28]): 7%
IC50 (L1210): > 1000 µM
Survival median (Mus musculus [29]): 18
Survival range (Mus musculus [30]): 16
